Measurements from ChEMBL document CHEMBL3425411, “Synthesis of β-Carboline-Based N-Heterocyclic Carbenes and Their Antiproliferative and Antimetastatic Activities against Human Breast Cancer Cells” (J Med Chem, 2015).
Calls of active or inactive are those of the source. The calls are words filed in the database; no cut-off is given here.

Assays:
MDA-MB-231 [1] = assay: Cytotoxicity against human MDA-MB-231 cells assessed as growth inhibition after 24 to 72 hrs by MTT assay; assay type: functional, cell-based
How it was run: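 About 5000 cells/well were grown 24 h in RPMI-1640 with 10% FBS, then given fresh medium with compound at various concentrations (from 10 mM DMSO stocks) for 24, 48 and 72 h. MTT (5 mg/mL stock) was added for 2 h and formazan dissolved in DMSO. Absorbance was read at 595 nm and expressed as percent proliferation versus DMSO control.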

MDA-MB-231 [2] = assay: Induction of apoptosis in human MDA-MB-231 cells assessed as early apoptotic cells at 12.5 uM after 24 hrs by annexin V-propidium iodide/Alexa Fluor 488 staining-based flow cytometric analysis (reference value: 4.05 to 4.68%); assay type: functional
MDA-MB-231 [3] = assay: Induction of apoptosis in human MDA-MB-231 cells assessed as late apoptotic cells at 7.5 uM after 24 hrs by annexin V-propidium iodide/Alexa Fluor 488 staining-based flow cytometric analysis (reference value: 2.08 to 3.78%); assay type: functional
How it was run: (§1)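 MDA-MB-231 cells, about 2 × 10⁵ per well, seeded in triplicate and treated for 24 h in RPMI-1640 with 10% FBS. Stained with Alexa Fluor 488 annexin V and propidium iodide, then read by flow cytometry. AV+/PI+ events were counted as late apoptotic and reported as percentage of cells relative to control. Three independent experiments, mean ± SEM.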

MDA-MB-231 [4] = assay: Induction of apoptosis in human MDA-MB-231 cells assessed as late apoptotic cells at 12.5 uM after 24 hrs by annexin V-propidium iodide/Alexa Fluor 488 staining-based flow cytometric analysis (reference value: 2.08 to 3.78%); assay type: functional; how it was run: as §1
MDA-MB-231 [5] = assay: Upregulation of cleaved caspase-3 expression in human MDA-MB-231 cells at 7.5 to 10 uM after 24 hrs by Western blot analysis; assay type: functional, cell-based
How it was run: (§2)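 MDA-MB-231 cells treated 24 h, then lysed in RIPA buffer. 40 μg protein run on 10–15% SDS–PAGE and transferred to PVDF. Blocked in 5% milk, probed overnight at 4 °C with primary antibodies (phospho- and total ERK1/2, JNK, p38, cleaved caspase-3), then HRP secondary. ECL detection with β-actin as loading control. Blots representative of three experiments.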

MDA-MB-231 [6] = assay: Downregulation of Bcl-2 expression in human MDA-MB-231 cells at 7.5 to 10 uM after 24 hrs by Western blot analysis; assay type: functional, cell-based
How it was run: (§3)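 Cells were treated for 24 h. Lysates were made in RIPA buffer, and 40 μg protein was resolved on 10–15% SDS-PAGE and transferred to PVDF. Membranes were blocked with 5% milk and probed overnight at 4 °C with primary antibodies, then HRP secondaries. Detection was by ECL with β-actin as loading control. Blots represent three independent experiments.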

MDA-MB-231 [7] = assay: Downregulation of Bcl-XL expression in human MDA-MB-231 cells at 7.5 to 10 uM after 24 hrs by Western blot analysis; assay type: functional, cell-based; how it was run: as §3
MDA-MB-231 [8] = assay: Downregulation of survivin expression in human MDA-MB-231 cells at 7.5 to 10 uM after 24 hrs by Western blot analysis; assay type: functional, cell-based; how it was run: as §3
MDA-MB-231 [9] = assay: Induction of apoptosis in human MDA-MB-231 cells assessed as PARP cleavage at 7.5 to 10 uM after 24 hrs by Western blot analysis; assay type: functional, cell-based; how it was run: as §3
MDA-MB-231 [10] = assay: Cell cycle arrest in human MDA-MB-231 cells assessed as accumulation at G0/G1 phase at 10 uM after 24 hrs by propidium iodide staining-based flow cytometric analysis (reference value: 44.3 to 47.1%); assay type: functional
MDA-MB-231 [11] = assay: Cell cycle arrest in human MDA-MB-231 cells assessed as accumulation at S phase at 10 uM after 24 hrs by propidium iodide staining-based flow cytometric analysis (reference value: 32.5 to 34.7%); assay type: functional
MDA-MB-231 [12] = assay: Cell cycle arrest in human MDA-MB-231 cells assessed as accumulation at G2/M phase at 10 uM after 24 hrs by propidium iodide staining-based flow cytometric analysis (reference value: 18.2 to 23.1%); assay type: functional
MDA-MB-231 [13] = assay: Downregulation of cyclin B expression in human MDA-MB-231 cells at 7.5 to 10 uM after 24 hrs by Western blot analysis; assay type: functional, cell-based; how it was run: as §3
MDA-MB-231 [14] = assay: Downregulation of CDC25C expression in human MDA-MB-231 cells at 7.5 to 10 uM after 24 hrs by Western blot analysis; assay type: functional, cell-based; how it was run: as §3
MDA-MB-231 [15] = assay: Downregulation of CDK1 expression in human MDA-MB-231 cells at 7.5 to 10 uM after 24 hrs by Western blot analysis; assay type: functional, cell-based; how it was run: as §3
MDA-MB-231 [16] = assay: Antimigratory activity against human MDA-MB-231 cells at 1 to 7.5 uM after 12 to 24 hrs by wound healing assay; assay type: functional, cell-based
How it was run: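 2 × 10⁵ cells were plated in six-well plates and scratched with a 200 μL tip. Debris was removed, then cells were treated (0, 1, 2.5, 5, 7.5 μM; or 0–5 μM). The wound was photographed at 0, 12 and 24 h under 100× phase contrast. Area was measured as percent wound closure versus control. Three independent experiments, mean ± SEM.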

MDA-MB-231 [17] = assay: Antiinvasive activity against human MDA-MB-231 cells at 2.5 uM after 48 hrs by transwell assay; assay type: functional, cell-based
How it was run: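 Matrigel (growth factor reduced, diluted in serum-free medium) coated on 8 μm pore polycarbonate transwell membranes, set 2 h at 37 °C. 30 000 cells/well seeded in RPMI-1640 with 1% FBS plus compound; lower chamber had 10% FBS as chemoattractant. After 48 h, non-invaded cells were swabbed off and invaded cells were methanol-fixed and stained with 0.1% crystal violet. At least 10 random fields were counted and expressed versus control.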

[18] = biological target: 72 kDa type IV collagenase (Homo sapiens) (UniProt P08253); assay: Inhibition of MMP-2 in human MDA-MB-231 cells at 1 to 7.5 uM after 24 hrs by gelatin zymographic method; assay type: cell-based
Sequence of 72 kDa type IV collagenase (Homo sapiens) (P08253 110-660 limits assumed): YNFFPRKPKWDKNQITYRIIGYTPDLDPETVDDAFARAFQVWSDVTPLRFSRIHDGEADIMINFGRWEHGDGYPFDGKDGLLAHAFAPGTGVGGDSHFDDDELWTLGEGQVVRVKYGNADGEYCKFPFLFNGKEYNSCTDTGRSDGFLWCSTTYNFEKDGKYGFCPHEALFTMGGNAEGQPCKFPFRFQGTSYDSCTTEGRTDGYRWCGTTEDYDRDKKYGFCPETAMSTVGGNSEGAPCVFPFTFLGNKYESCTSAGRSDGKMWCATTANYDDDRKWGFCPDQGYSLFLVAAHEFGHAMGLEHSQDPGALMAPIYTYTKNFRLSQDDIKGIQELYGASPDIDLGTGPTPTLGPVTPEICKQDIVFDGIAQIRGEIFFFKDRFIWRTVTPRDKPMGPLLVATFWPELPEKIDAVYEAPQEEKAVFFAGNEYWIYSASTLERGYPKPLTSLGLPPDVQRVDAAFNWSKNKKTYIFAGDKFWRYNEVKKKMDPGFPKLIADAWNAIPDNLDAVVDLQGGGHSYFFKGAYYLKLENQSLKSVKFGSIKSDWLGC
How it was run: (§4)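 MDA-MB-231 cells, 1 × 10⁵ per well, treated 24 h with 0, 1, 2.5, 5 or 7.5 μM. Conditioned medium centrifuged and equal protein loaded on 8% SDS–PAGE containing 0.1% gelatin, run at 80 V. Triton X-100 washes, then developed 20 h at 37 °C in Tris-HCl pH 7.5 with NaCl, CaCl₂ and ZnCl₂. Coomassie stain, then destain.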

[19] = biological target: Matrix metalloproteinase-9 (Homo sapiens) (UniProt P14780); assay: Inhibition of MMP-9 in human MDA-MB-231 cells at 1 to 7.5 uM after 24 hrs by gelatin zymographic method; assay type: cell-based; how it was run: as §4
Sequence of Matrix metalloproteinase-9 (Homo sapiens) (P14780 whole entry): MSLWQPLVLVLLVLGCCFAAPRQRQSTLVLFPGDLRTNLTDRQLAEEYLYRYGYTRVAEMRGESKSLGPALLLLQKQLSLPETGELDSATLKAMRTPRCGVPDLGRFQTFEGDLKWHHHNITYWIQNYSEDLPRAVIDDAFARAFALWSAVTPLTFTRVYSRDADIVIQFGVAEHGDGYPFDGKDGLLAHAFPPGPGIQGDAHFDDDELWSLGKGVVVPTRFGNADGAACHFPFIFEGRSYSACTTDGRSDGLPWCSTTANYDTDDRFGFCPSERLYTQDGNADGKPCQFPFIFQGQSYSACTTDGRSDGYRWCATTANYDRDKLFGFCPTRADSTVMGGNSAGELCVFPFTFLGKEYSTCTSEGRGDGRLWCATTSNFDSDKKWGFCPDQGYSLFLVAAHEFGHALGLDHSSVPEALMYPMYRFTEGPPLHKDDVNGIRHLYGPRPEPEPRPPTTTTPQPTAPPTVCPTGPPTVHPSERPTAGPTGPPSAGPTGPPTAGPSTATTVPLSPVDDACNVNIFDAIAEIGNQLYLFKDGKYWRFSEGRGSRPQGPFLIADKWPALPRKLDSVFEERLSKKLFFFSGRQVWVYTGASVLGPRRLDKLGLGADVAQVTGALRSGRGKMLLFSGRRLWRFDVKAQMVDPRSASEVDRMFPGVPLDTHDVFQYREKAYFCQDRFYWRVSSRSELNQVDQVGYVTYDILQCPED

[20] = biological target: Mitogen-activated protein kinase; ERK1/ERK2 (Homo sapiens) (UniProt P27361+P28482); assay: Inhibition of ERK1/2 phosphorylation in human MDA-MB-231 cells at 7.5 to 10 uM after 24 hrs by Western blot analysis; assay type: cell-based; how it was run: as §2
Sequence of Mitogen-activated protein kinase; ERK1/ERK2 (Homo sapiens) (P27361 whole entry, looked up): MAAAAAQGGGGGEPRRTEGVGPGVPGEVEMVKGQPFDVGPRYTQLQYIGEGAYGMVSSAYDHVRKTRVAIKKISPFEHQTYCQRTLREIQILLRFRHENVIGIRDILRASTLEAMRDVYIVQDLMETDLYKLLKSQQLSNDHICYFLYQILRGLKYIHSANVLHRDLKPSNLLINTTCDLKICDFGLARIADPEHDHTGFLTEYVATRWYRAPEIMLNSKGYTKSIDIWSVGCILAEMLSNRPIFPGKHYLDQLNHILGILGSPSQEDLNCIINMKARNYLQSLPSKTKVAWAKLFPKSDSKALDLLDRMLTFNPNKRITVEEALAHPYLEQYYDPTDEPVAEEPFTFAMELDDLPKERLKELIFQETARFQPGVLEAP
Sequence of Mitogen-activated protein kinase; ERK1/ERK2 (Homo sapiens) (P28482 whole entry, looked up): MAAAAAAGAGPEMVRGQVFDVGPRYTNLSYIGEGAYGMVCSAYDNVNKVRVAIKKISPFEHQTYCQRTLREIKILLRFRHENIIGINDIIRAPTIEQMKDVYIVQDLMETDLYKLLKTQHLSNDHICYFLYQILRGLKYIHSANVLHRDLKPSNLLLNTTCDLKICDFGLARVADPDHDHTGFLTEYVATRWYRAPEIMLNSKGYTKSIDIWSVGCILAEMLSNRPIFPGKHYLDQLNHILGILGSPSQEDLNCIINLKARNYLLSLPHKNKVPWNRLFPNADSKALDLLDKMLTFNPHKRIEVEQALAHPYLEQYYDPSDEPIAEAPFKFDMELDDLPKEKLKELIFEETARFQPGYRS

[21] = biological target: c-Jun N-terminal kinase, JNK (Homo sapiens) (UniProt P45983+P53779+P45984); assay: Inhibition of SAPK/JNK phosphorylation in human MDA-MB-231 cells at 7.5 to 10 uM after 24 hrs by Western blot analysis; assay type: cell-based; how it was run: as §2
[22] = biological target: MAP kinase p38 (Homo sapiens) (UniProt O15264+Q15759+Q16539+P53778); assay: Induction of p38 MAPK phosphorylation in human MDA-MB-231 cells at 7.5 to 10 uM after 24 hrs by Western blot analysis; assay type: cell-based; how it was run: as §2

SMILES	IC50 (MDA-MB-231 [1])	Activity (MDA-MB-231 [2])	Activity (MDA-MB-231 [3])	Activity (MDA-MB-231 [4])	Activity (MDA-MB-231 [5])	Activity (MDA-MB-231 [6])	Activity (MDA-MB-231 [7])	Activity (MDA-MB-231 [8])	Activity (MDA-MB-231 [9])	Activity (MDA-MB-231 [10])	Activity (MDA-MB-231 [11])	Activity (MDA-MB-231 [12])	Activity (MDA-MB-231 [13])	Activity (MDA-MB-231 [14])	Activity (MDA-MB-231 [15])	Activity (MDA-MB-231 [16])	Activity (MDA-MB-231 [17])	inhibition [18]	inhibition [19]	inhibition [20]	also measured
COC(=O)c1cc2c3ccccc3[nH]c2c2cn(-c3ccc(C(F)(F)F)cc3)c[n+]12.[Cl-]	7.98 µM	31.17%	9.02%	13.43%	Active	Active	Active	Active	Active	31.1%	29.7%	39%	Active	Active	Active	Active	Active	Active	Active	Active	inhibition [21]: Active; Activity [22]: Active
COC(=O)c1cc2c3ccccc3[nH]c2c2cn(-c3ccc(F)cc3Cl)c[n+]12.[Cl-]	4.49 µM		7.04%																		
COC(=O)c1cc2c3ccccc3[nH]c2c2cn(-c3ccc(C)cc3Br)c[n+]12.[Cl-]	7.28 µM	64.96%	16.58%	17.42%	Active	Active	Active	Active	Active	35.3%	26.3%	38.2%	Active	Active	Active	Active	Active	Active	Active	Active	inhibition [21]: Active; Activity [22]: Active
